From PubChem BioAssay AID623887 (Johns Hopkins Ion Channel Center, 2012)
Where “and” joins values, the source holds several entries; their conditions need not be identical. Equal values may be shown once. Calls of active or inactive are those of the source.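 How the source made its calls: active means blocks the KCNK9 potassium channel at some tested concentration and gives a dose response curve; inactive means the rest.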

Molecular target: Potassium channel subfamily K member 9 (Homo sapiens) (UniProt Q9NPC2)
Sequence (Q9NPC2 whole entry, looked up): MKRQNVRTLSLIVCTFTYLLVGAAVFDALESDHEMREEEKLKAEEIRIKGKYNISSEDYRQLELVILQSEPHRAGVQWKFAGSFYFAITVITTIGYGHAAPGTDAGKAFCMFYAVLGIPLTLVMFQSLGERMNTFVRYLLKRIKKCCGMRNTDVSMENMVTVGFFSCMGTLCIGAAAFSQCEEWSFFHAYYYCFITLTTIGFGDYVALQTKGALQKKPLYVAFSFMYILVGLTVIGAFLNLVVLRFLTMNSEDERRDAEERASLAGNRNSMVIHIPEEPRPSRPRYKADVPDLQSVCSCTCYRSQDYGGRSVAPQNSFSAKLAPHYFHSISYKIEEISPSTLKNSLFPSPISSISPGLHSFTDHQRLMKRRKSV
Assay: concentration-dependent blockade of KCNK9 channel – cell-based, round 4, SAR follow-up (AID 623887)
Conditions: HEK293-KCNK9 thallium flux, FluxOR fluorescence; for flux ratio, lower = inhibition: at 30 µM (top of the series)
How it was run: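 Assay system: tetracycline-induced HEK293 cells stably expressing the KCNK9 channel; Incubation: 90 min dye loading, then 20 min compound preincubation at room temperature; Repeats: replicate measurements at each compound concentration; Signal: kinetic FluxOR fluorescence of thallium influx, 110 s after stimulus; Compound dosing: concentration series.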

IC50	flux ratio, lower = inhibition	Structure (SMILES)
1.83 µM		CC(C1CC2CCC1C2)n1c(SCCc2cccc(O)c2)nnc1-c1ccco1 (stereo not drawn)
0.467 µM		COc1cccc(-c2n[nH]c(=S)n2[C@H](C)[C@@H]2CC3CC[C@H]2C3)c1
0.181 µM and 0.128 µM		C[C@@H]([C@@H]1CC2CC[C@H]1C2)n1c(-c2ccco2)n[nH]c1=S
0.141 µM		CCCC(=O)C1CCN(c2ncnc3c2CN(C(=O)c2ccc(-c4ccccc4)cc2)CC3)CC1
0.683 µM		C[C@H](C1CCCCC1)n1c(-c2ccccc2F)n[nH]c1=S
0.18 µM		CC([C@@H]1CC2CC[C@H]1C2)n1c(-c2ccsc2)n[nH]c1=S (stereo partly drawn)
0.169 µM		C[C@H]([C@@H]1CC2CC[C@H]1C2)n1c(-c2ccccc2F)n[nH]c1=S
0.053 µM		C[C@H]([C@@H]1CC2CC[C@H]1C2)n1c(-c2ccco2)n[nH]c1=S
0.428 µM		C[C@H](C1CCCCC1)n1c(-c2ccsc2)n[nH]c1=S
	inactive	CC(C1CCN(C)CC1)n1c(-c2ccco2)n[nH]c1=S (stereo not drawn)
3.2 µM		COc1ccc(CC(=O)NCc2ccccc2-c2ccccc2C(=O)NCc2ccc(F)cc2F)cc1
0.146 µM and 0.544 µM		C[C@@H]([C@@H]1CC2CC[C@H]1C2)n1c(-c2ccsc2)n[nH]c1=S
0.582 µM		CC(C1C[C@H]2CCC1C2)n1c(-c2ccsc2)n[nH]c1=S (stereo partly drawn)

Continued, compound first:

Structure (SMILES)	IC50	flux ratio, lower = inhibition
CC(C1CC2CCC1C2)n1c(-c2ccco2)nn(CCc2ccncc2)c1=S (stereo not drawn)	0.223 µM	
COc1cccc(CCSc2nnc(-c3ccco3)n2C(C)C2CC3CCC2C3)c1 (stereo not drawn)	1.19 µM	
COc1ccc(C(=O)CCSc2nnc(-c3ccco3)n2C(C)C2CC3CCC2C3)cc1OC (stereo not drawn)	0.663 µM	
CC(C1CC2CCC1C2)n1c(SCCN2CCOCC2)nnc1-c1ccco1 (stereo not drawn)		inactive
CC(C1CC2CCC1C2)n1c(SCCc2ccccn2)nnc1-c1ccco1 (stereo not drawn)	3.09 µM	
COc1ccc(NC(=O)CSc2nnc(-c3ccco3)n2C(C)C2CC3CCC2C3)cc1OC (stereo not drawn)	18.3 µM	
COc1cccc(-c2n[nH]c(=S)n2[C@H](C)C2CCCCC2)c1	3.42 µM	
COc1ccc(CSc2nnc(-c3ccco3)n2C(C)C2CC3CCC2C3)cc1OC (stereo not drawn)	0.547 µM	
CC(C1CC2CCC1C2)n1c(SCC(=O)N2CCN(C)CC2)nnc1-c1ccco1 (stereo not drawn)	28 µM	
COc1cccc(-c2nnc(SSc3nnc(-c4cccc(OC)c4)n3C(C)C3CC4CCC3C4)n2C(C)C2CC3CCC2C3)c1 (stereo not drawn)	28 µM	
